Bioassay records (PubChem BioAssay)
In the library only some 1.8% were active in any assay of this set; here they are far more common.
M5 ag – human M5 muscarinic receptor agonists, primary screen, CHO-K1 cells, Fluo-8 calcium fluorescence. 360,000 tested, 0.19% active. activation, % at 3 µM. Muscarinic acetylcholine receptor M5 (Homo sapiens), P08912. AID 624037, 2012. CHO-K1 hM5 cells; 0% DMSO wells, 100% maximal acetylcholine response;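 active = activation above the run's mean over test compounds plus 3 SD, cut at about 23% in these data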;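 also: signal is peak over basal fluorescence ratio across the kinetic read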
Target sequence (P08912 whole entry, looked up): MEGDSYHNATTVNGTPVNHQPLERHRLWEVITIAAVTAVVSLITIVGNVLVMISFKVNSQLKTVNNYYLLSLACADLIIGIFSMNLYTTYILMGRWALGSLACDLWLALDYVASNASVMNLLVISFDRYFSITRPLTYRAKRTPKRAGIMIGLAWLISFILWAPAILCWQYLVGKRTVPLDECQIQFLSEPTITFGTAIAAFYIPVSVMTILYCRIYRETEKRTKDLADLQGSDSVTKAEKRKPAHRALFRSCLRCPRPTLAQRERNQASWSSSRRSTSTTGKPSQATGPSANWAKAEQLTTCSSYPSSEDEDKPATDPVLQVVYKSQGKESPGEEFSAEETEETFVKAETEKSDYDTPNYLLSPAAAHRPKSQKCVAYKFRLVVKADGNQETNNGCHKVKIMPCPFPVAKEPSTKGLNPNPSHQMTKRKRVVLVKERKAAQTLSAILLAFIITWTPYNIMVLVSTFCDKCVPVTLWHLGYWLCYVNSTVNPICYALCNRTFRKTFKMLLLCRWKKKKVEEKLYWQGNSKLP
M4 ag – human M4 muscarinic receptor agonists, primary screen, CHO-K1 cells, Fluo-8 calcium fluorescence | Muscarinic acetylcholine receptor M4 (Homo sapiens), P08173 | CHO-K1 hM4/Gqi5; vehicle 0%, full acetylcholine response 100% | activation, % at 3 µM | 360,000 tested, 0.14% active | AID 624127, 2012;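 active = activation above the run mean over all test wells plus 3 SD, cut at about 32% in these data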;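 also: peak over basal fluorescence ratio per well then scaled between controls; 0% = DMSO wells and 100% = acetylcholine at EC100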
CHRM4 antagonist – human M4 muscarinic receptor antagonists, primary screen, CHO cells, Fluo-8 calcium fluorescence. CHO-hM4 cells, ACh EC80. AID 624125, 2012. inhibition, % at 3 µM. 360,000 tested, 0.73% active. Muscarinic acetylcholine receptor M4 (Homo sapiens), P08173;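 active = inhibition above its plate's cutoff, the mean inhibition of sample wells plus 3 SD, cut at about 27% in these data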;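 also: 0% = acetylcholine EC80 with DMSO and 100% = DMSO without agonist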
CHRM4 PAM – human M4 muscarinic receptor positive allosteric modulators, primary screen, CHO-K1 cells, Fluo-8 calcium fluorescence. Muscarinic acetylcholine receptor M4 (Homo sapiens), P08173. CHO-K1 hM4/Gqi5, ACh EC20; 0% = ACh EC20, 100% = maximal ACh. activation, % at 3 µM. 360,000 tested, 0.4% active;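 active = activation above its plate's cutoff, the mean activation of sample wells plus 3 SD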
CHRM5 antagonist – human M5 muscarinic receptor antagonists, primary screen, CHO cells, Fluo-8 calcium fluorescence; Muscarinic acetylcholine receptor M5 (Homo sapiens), P08912; CHO-hM5 cells, ACh EC80; inhibition, % at 3 µM; 360,000 tested, 0.59% active;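 active = inhibition above a per-plate cutoff, the mean of that plate's test compounds plus 3 SD, cut at about 27% in these data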;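 also: 0% = acetylcholine EC80 with DMSO and 100% = DMSO without agonist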
CHRM5 PAM – human M5 muscarinic receptor positive allosteric modulators, primary screen, CHO-K1 cells, Fluo-8 calcium fluorescence; 360,000 tested, 0.3% active; activation, % at 3 µM; AID 624038, 2012; Muscarinic acetylcholine receptor M5 (Homo sapiens), P08912; CHO-K1 hM5, ACh EC20 PAM; 0% = ACh EC20, 100% = ACh EC100;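 active = activation above the run cutoff, the mean activation of all test compounds plus 3 SD, cut at about 18% in these data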
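Assay system – human M5 receptor in CHO-K1 cells · Read-out – % activation, ACh-normalized · Technique – Fluo-8 calcium fluorescence · Dosing – single-point, 3 µM nominal · Incubation – Fluo-8 loading 80 min at 37 °C plus 30 min room temperature · Repeats – singlicate, one well per test compound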
Active calls of the source: *.

SMILES	M5 ag	M4 ag	CHRM4 antagonist	CHRM4 PAM	CHRM5 antagonist	CHRM5 PAM
CCOC(=O)c1ccc(N2CCN(c3ccccc3F)CC2)c(NC(=O)Nc2ccccc2)c1	0	11	36*	-12	40*	-18
CC(C)Cc1ccc(-c2cc(=O)[nH][nH]2)cc1	-2	20	5	-10	28*	-13
Cc1ccc(OCCN2CCN(c3ncnc4sc(C)c(C)c34)CC2)cc1	4	8	21	-3	32*	-14
O=C(O)CCC(=O)Nc1sc2c(c1C(=O)Nc1ccccc1)CCCCC2	7	7	40*	9	17	10
COc1ccc(CNCCc2ccc(Cl)cc2)cc1OCc1ccccc1	12	20	12	-11	17	-17
CCOC(=O)c1sc(=S)n(-c2ccccc2Cl)c1SC	-7	-1	54*	-16	23	-27
c1ccc(CCCN2CCOCC2)cc1	-3	2	-16	17*	0	6
CCCN(CCC)Cc1cc(=O)oc2ccc3ccccc3c12	-1	-2	-3	10	0	7
COC(=O)c1cc2c(ccn2-c2ccc(F)cc2)n1CC(C)C	11	2	-16	17*	-6	19*
COC(c1ccccc1)c1nnc(CCC(=O)N2CCN(Cc3cccs3)CC2)o1 (stereo not given)	-3	2	1	-1	4	-2
Cc1ccc(NC(=S)NC2CCSc3ccccc32)cc1C (stereo not given)	-5	6	52*	-18	28*	-19
CCCCc1ccc(N/C(N)=N/c2nc(C)cc(C)n2)cc1	51*	114*	87*	-18	77*	-30
CC1CCN(S(=O)(=O)c2ccc(NC(=O)c3ccncc3)cc2)CC1	2	11	-2	-11	-4	-4
COc1ccc(/C=N/OCC(=O)Nc2ccc3c(c2)OCO3)c(OC)c1	3	5	38*	-11	5	0
O=C(CCC(=O)N1CCN(c2ccccn2)CC1)c1ccc(Cl)s1	0	1	3	-3	0	4
Nc1nc(-c2ccccn2)nc(N)c1Cc1c(F)cccc1Cl	5	1	-4	10	-3	19*
Cc1ccc2c(c1)C(=O)N1[C@H]3c4cc(Cl)ccc4OC[C@@H]3[C@H](c3ccccc3)[C@]1(C)C(=O)N2	4	0	4	-5	-6	-3
COc1cc(C)ccc1OCc1cc(C(=O)N2CCN(C3CCCCC3)CC2)no1	-9	3	-5	0	9	2
O=C1CCCN1CCCNS(=O)(=O)c1ccc(F)c(F)c1	-5	0	2	-4	14	-2
Cc1ccc(C)c(NC(=O)CN(C)C(C)C(=O)N2CC(C)CC(C)C2)c1 (stereo not given)	-3	2	-12	16	-21	19*
CC(C)Cc1ccc([C@H](C)C(=O)O)cc1	0	0	-1	-6	-5	5
COc1ccccc1NC(=O)CSc1nnc(-c2ccoc2C)n1C	1	1	-9	-3	15	-2
Cc1occc1C(=O)Nc1sc2c(c1C(N)=O)CCC(C(C)(C)C)C2 (stereo not given)	4	1	3	29*	-10	4
COc1ccc(CCNS(=O)(=O)c2ccc3c(c2)NC(=O)CCS3)cc1OC	6	1	-16	6	-6	20*
S=C(Nc1ccc(Cl)c(Cl)c1)NC1CCN(Cc2ccccc2)CC1	19	46*	38*	3	33*	-14
SMILES	M5 ag	M4 ag	CHRM4 antagonist	CHRM4 PAM	CHRM5 antagonist	CHRM5 PAM
Cc1ccc(-c2nc3cccnc3o2)cc1NC(=O)COc1ccc(C(C)(C)C)cc1	1	10	25	-9	27*	-13
Cc1nc2c(C)cccn2c1/C(O)=C1\C(=O)C(=O)N(CCN(C)C)C1c1ccco1 (stereo not given)	7	1	-10	12	-13	21*
COCCNS(=O)(=O)c1ccc2c(c1)C(=NO)c1cc(S(=O)(=O)NCCOC)ccc1-2	4	2	0	8	9	2
O=CNc1cc(-c2ccc(C(=O)NC3CC3)cc2)cn2c(-c3ccc(F)cc3)cnc12	1	5	6	-4	-2	-5
Cc1ccccc1Cn1c(C)c(C(=O)NCc2cccc(Cl)c2)sc1=O	1	6	-9	-6	6	-7
Cc1noc(C)c1CSc1ccccc1C(=O)Nc1nccs1	-5	1	-7	5	-8	30*
CC(C)(C)c1ccc(C(O)c2ncc(-c3ccccc3F)[nH]2)cc1 (stereo not given)	0	4	-7	1	-3	-1
CCCCc1nnc(NC(=O)c2oc3ccc(OC)cc3c2C)s1	-3	0	-15	15	-16	19*
CCCCC(=O)N1CCN(c2nc3ccc(Br)cc3s2)CC1	7	12	-1	19*	-11	-4
O=C(O)CCn1ccc2cc(S(=O)(=O)N3CCCCCC3)ccc21	-1	0	-4	4	-10	19*
CCc1sc(C(=O)Nc2ncccc2O)cc1C	-5	0	-5	20*	-2	-7
CCOC(=O)c1cc(-c2ccccc2C)n(CC2CC(c3cccc([N+](=O)[O-])c3)=NO2)n1 (stereo not given)	-9	6	2	-2	9	-14
CCN1/C(=C/c2ccc3cccc(C)c3[n+]2CC)Sc2ccccc21	6	10	31*	-8	27*	-7
O=S(CC(O)c1ccccc1)c1ccccc1 (stereo not given)	1	1	4	-4	8	0
O=C(C[C@H]1C/C=C\C[C@H](Cc2ccc(F)cc2)C(=O)O[C@@H](c2ccccc2)CNC1=O)N[C@H](CO)Cc1ccccc1	12	39*	3	8	16	-2
Cc1cc(OCC(=O)Nc2ccncc2)c(C)cc1Br	13	17	24	-2	34*	-20
